Assay results: ChEMBL document CHEMBL4396972, “Glycyrrhizic acid derivatives as Dengue virus inhibitors” (Bioorg Med Chem Lett, 2019)
pIC50: −log10 of the molar value. Activity calls are given as the source filed them. The calls are words filed in the database; no cut-off is given here.

How the values were obtained:
Vero C1008 = test: Cytotoxicity against African green monkey Vero E6 cells assessed as reduction in survival rate measured after 48 hrs by MTT assay; format: cell-based; conditions: chlorocebus sabaeus, vero c1008, 48 h
Procedure, shortened: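 MTT viability test on Vero E6 cells in DMEM over a range of compound concentrations. CC50 calculated from survival of treated cells relative to mock cells.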

[1] = Therapeutic index, ratio of CC50 for African green monkey Vero E6 cells to IC50 for DENV2 16681 infected in African green monkey Vero E6 cells; format: toxicity, Vero C1008; conditions: read-out: Ratio CC50/IC50
Procedure, shortened: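 TI = CC50/IC50. CC50 comes from the Vero E6 MTT survival test. IC50 comes from the NS4B-positive cell fraction by immunofluorescence in DENV2 16681-infected Vero E6 cells (MOI 0.01, 96 h, 0–10 μM).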

dengue virus type 2 [2] = test: Antiviral activity against DENV2 16681 infected in African green monkey Vero E6 cells assessed as reduction in virus induced cytopathic effect measured after 96 hrs by reverse phase contrast microscopy; format: functional, organism-based; conditions: Vero C1008
Procedure, shortened: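 Vero E6 cells in DMEM infected with DENV2 16681 at MOI 0.01, compound added immediately (screen at 10 μM, then 0, 0.1, 1, 10 μM). Photographed 96 h post infection by phase-contrast microscopy. CPE reduction scored qualitatively (−, +, ++, +++).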

dengue virus type 2 [3] = test: Antiviral activity against DENV2 16681 infected in African green monkey Vero E6 cells assessed as reduction in virus induced cytopathic effect at 10 uM measured after 96 hrs by reverse phase contrast microscopy; format: functional, organism-based; conditions: Vero C1008
Procedure, shortened: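 Vero E6 cells in supporting DMEM infected with DENV2 strain 16681 (MOI 0.01), then treated immediately with compound at 10 μM. After 96 h incubation, cytopathic effect photographed by reverse phase-contrast microscopy and scored semi-quantitatively (−, +, ++, +++) against infected controls.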

dengue virus type 2 [4] = test: Antiviral activity against DENV2 16681 infected in African green monkey Vero E6 cells assessed as inhibitory rate of NS4B positive cells at 10 uM measured after 96 hrs incubation by DAPI staining based immunofluorescence method; format: functional; conditions: Dengue virus, 16681, Vero C1008, 96 h
Procedure, shortened: (§1)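 Vero E6 cells in DMEM infected with DENV2 strain 16681 at MOI 0.01, treated at once with compound (0, 0.1, 1, 10 μM), 96 h. Immunofluorescence with anti-NS4B antibody and DAPI counterstain. Infectivity taken as NS4B-positive cells over DAPI-stained total cells. Inhibitory rate = (1 − NS4B-positive % treated infected / NS4B-positive % mock-treated infected) × 100.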

dengue virus type 2 [5] = test: Antiviral activity against DENV2 16681 infected in African green monkey Vero E6 cells assessed as inhibitory rate of NS4B positive cells measured after 96 hrs incubation by DAPI staining based immunofluorescence method; format: functional, organism-based; conditions: for pIC50: Dengue virus, 16681, Vero C1008, 96 h; for inhibition: Vero C1008
Procedure, shortened: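 Vero E6 cells in DMEM, infected with DENV2 strain 16681 at MOI 0.01 and treated with compound (0, 0.1, 1, 10 μM; single 10 μM for screening). After 96 h, immunofluorescence with anti-NS4B antibody and DAPI nuclear counterstain. Infectivity = NS4B-positive cells / DAPI-stained cells. Inhibitory rate = (1 − NS4B-positive % treated / NS4B-positive % mock-treated infected) × 100. IC50 derived from NS4B-positive percentages across concentrations.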

dengue virus type 2 [6] = test: Antiviral activity against DENV2 16681 infected in human A549 cells assessed as inhibitory rate of NS4B positive cells at 0.1 to 10 uM measured after 120 hrs post infection by DAPI staining based immunofluorescence method; format: functional, organism-based
dengue virus type 2 [7] = test: Antiviral activity against DENV2 16681 infected in human A549 cells assessed as reduction in virus induced cytopathic effect at 0.1 to 10 uM measured after 120 hrs post infection by light microscopy; format: functional, organism-based
dengue virus type 2 [8] = test: Antiviral activity against DENV2 16681 infected in African green monkey Vero E6 cells assessed as inhibitory rate of NS4B positive cells at 1 uM measured after 96 hrs incubation by DAPI staining based immunofluorescence method; format: functional; conditions: Dengue virus, 16681, Vero C1008, 96 h; procedure, shortened: as §1

Compound	CC50 (Vero C1008)	selectivity ratio [1]	inhibition (dengue virus type 2 [2])	inhibition (dengue virus type 2 [3])	inhibition at 10 µM (dengue virus type 2 [4])	pIC50 (dengue virus type 2 [5])	inhibition (dengue virus type 2 [5])	inhibition (dengue virus type 2 [6])	inhibition (dengue virus type 2 [7])	inhibition at 1 µM (dengue virus type 2 [8])
COC(=O)[C@H](CCSC)NC(=O)[C@H]1O[C@@H](O[C@H]2[C@@H](O[C@H]3CC[C@]4(C)[C@H]5C(=O)C=C6[C@@H]7C[C@@](C)(C(=O)N[C@@H](CCSC)C(=O)OC)CC[C@]7(C)CC[C@@]6(C)[C@]5(C)CC[C@H]4C3(C)C)O[C@H](C(=O)N[C@@H](CCSC)C(=O)OC)[C@@H](O)[C@@H]2O)[C@H](O)[C@@H](O)[C@@H]1O	> 100 µM	> 22.2	Dose-dependent effect	Active	66.3%	5.35	Dose-dependent effect	–	–	–
CC[C@H](C)[C@H](NC(=O)[C@H]1O[C@@H](O[C@H]2[C@@H](O[C@H]3CC[C@]4(C)[C@H]5C(=O)C=C6[C@@H]7C[C@@](C)(C(=O)N[C@H](C(=O)O)[C@@H](C)CC)CC[C@]7(C)CC[C@@]6(C)[C@]5(C)CC[C@H]4C3(C)C)O[C@H](C(=O)N[C@H](C(=O)O)[C@@H](C)CC)[C@@H](O)[C@@H]2O)[C@H](O)[C@@H](O)[C@@H]1O)C(=O)O	> 100 µM	> 76.3	Dose-dependent effect	Active	95.7%	5.89	Dose-dependent effect	Active	Active	20.2%
